In brackets after ≈: the same amount, converted by molar mass.
Columns and labels:
Assay type in all cases: functional
[1] = test system: Mycobacterium tuberculosis variant bovis; assay: In vitro activity against Mycobacterium. tuberculosis (strain type-ATCC 27289).at pH 6.6
Procedure, shortened: (§1)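 Twofold serial dilutions (200–3.12 µg/mL) in 7H10 agar with 10% OADC enrichment at pH 6.6, in compartmented plates. Plates were stored at 4 °C and used within 24–48 h. A no-drug compartment served as control for each isolate. Plates were incubated for 4 weeks at 37 °C. MIC was the lowest concentration giving 99% (2 log) growth inhibition.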

[2] = test system: Mycobacterium tuberculosis variant bovis; assay: In vitro activity against Mycobacterium. tuberculosis (strain type-ATCC 27289).at pH 5.8
Procedure, shortened: (§2)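 Middlebrook 7H10 agar plus 10% OADC at pH 5.8 in compartmented plates, with serial twofold dilutions from 200 to 3.12 µg/mL. Plates were prepared 24–48 h before use and stored at 4 °C. A drug-free compartment was included per isolate. Incubation was 37 °C for 4 weeks. MIC was the lowest level producing 99% (2 log) inhibition of growth.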

[3] = test system: Mycobacterium tuberculosis variant bovis; assay: In vitro activity against Mycobacterium. tuberculosis (strain type-ATCC 27289)at pH 5.8.; procedure, shortened: as §2
[4] = test system: Mycobacterium tuberculosis variant bovis; assay: In vitro inhibitory activity against Mycobacterium tuberculosis (strain type-ATCC 27289). at pH 5.8; procedure, shortened: as §2
[5] = test system: Mycobacterium tuberculosis variant bovis; assay: In vitro inhibitory activity against Mycobacterium tuberculosis (strain type-ATCC 27289). at pH 6.6; procedure, shortened: as §1
[6] = test system: Mycobacterium tuberculosis variant bovis; assay: In vitro activity against Mycobacterium. tuberculosis (strain type-ATCC 27289). at pH 6.6; procedure, shortened: as §1
[7] = test system: Mycobacterium tuberculosis variant bovis; assay: In vitro activity against Mycobacterium. tuberculosis (strain type-ATCC 27289)at pH 6.6; procedure, shortened: as §1
[8] = test system: Mycobacterium tuberculosis variant bovis; assay: In vitro inhibitory activity against Mycobacterium. tuberculosis (strain type-ATCC 27289).at pH 5.8; procedure, shortened: as §2
[9] = test system: Mycobacterium tuberculosis variant bovis; assay: In vitro inhibitory activity against Mycobacterium. tuberculosis (strain type-ATCC 27289).at pH 6.6; procedure, shortened: as §1
[10] = test system: Mycobacterium tuberculosis variant bovis; assay: In vitro inhibitory activity against Mycobacterium tuberculosis (strain type-ATCC 27289) at pH 5.8.; procedure, shortened: as §2

Compound | MIC [1] [µg/mL] | MIC [2] [µg/mL] | other results
CC(C)(C)c1ccc(OC(=O)c2cnccn2)cc1 | 200 (≈ 780 µM) | 25 (≈ 97.5 µM) | 
O=C(OCCCl)c1cnccn1 |  |  | MIC [3]: 6.25 µg/mL (≈ 33.5 µM)
CN(C)CCOC(=O)c1cnccn1 |  |  | MIC [4]: 12.5 µg/mL (≈ 64 µM); MIC [5]: 200 µg/mL (≈ 1020 µM)
O=C(OCC(F)(F)F)c1cnccn1 |  | 25 (≈ 121 µM) | MIC [6]: > 200 µg/mL
Cc1ccc(OC(=O)c2cnccn2)cc1 | 50 (≈ 233 µM) | 6.25 (≈ 29.2 µM) | 
O=C(Oc1ccc([N+](=O)[O-])cc1)c1cnccn1 | 100 (≈ 408 µM) | 3.12 (≈ 12.7 µM) | 
CCCOC(=O)c1cnccn1 | 25 (≈ 150 µM) | 6.25 (≈ 37.6 µM) | 
O=C(Oc1c(F)c(F)c(F)c(F)c1F)c1cnccn1 |  | 12.5 (≈ 43.1 µM) | MIC [7]: 100 µg/mL (≈ 345 µM)
C=CCOC(=O)c1cnccn1 | 200 (≈ 1220 µM) | < 3.12 | 
O=C(Oc1ccc(-c2ccccc2)cc1)c1cnccn1 | 100 (≈ 362 µM) | 25 (≈ 90.5 µM) | 
O=C(OCCBr)c1cnccn1 | > 200 |  | 
O=C(OC(C(F)(F)F)C(F)(F)F)c1cnccn1 |  | > 200 | 
NC(=O)c1cnccn1 [PYRAZINAMIDE] |  |  | MIC [8]: > 200 µg/mL; MIC [9]: > 200 µg/mL
O=C(O)c1cnccn1 [PYRAZINOIC ACID] |  |  | MIC [10]: 100 µg/mL (≈ 806 µM); MIC [5]: > 200 µg/mL
